Source: ChEMBL document CHEMBL1649550, “Antibacterial properties and mode of action of a short acyl-lysyl oligomer” (2009)
Calls of active or inactive are those of the source. The rule behind the calls is not given here.

Test system: Staphylococcus aureus
Test: Antibacterial activity against Staphylococcus aureus ATCC 29213 assessed as disruption of plasma membrane permeability at 4 times MIC by ethidium bromide uptake assay
Format: functional, organism-based
How it was run: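 S. aureus grown overnight in LB at 37°C to OD620 of 1, washed twice in PBS and resuspended in PBS with 0.5% glucose, then 10 min at 37°C. Cells added to EtBr (final 1.0 μg/ml) with compound (serial twofold concentrations), Triton 0.01% final, or antibiotic at 4× MIC. Fluorescence followed over time (ex 530, em 645 nm).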

| Compound | Activity |
| --- | --- |
| CN(C)[C@@H]1C(O)=C(C(N)=O)C(=O)[C@@]2(O)C(O)=C3C(=O)c4c(O)cccc4[C@@](C)(O)[C@H]3C[C@@H]12 | inactive |
| O=C(O)c1cn(C2CC2)c2cc(N3CCNCC3)c(F)cc2c1=O | inactive |
| GENTAMICIN | inactive |
